# Screening results from PubChem.
# Hits are enriched below; roughly 1.9% of the tested compounds scored in any of these assays.
# CHRM5 PAM – human M5 muscarinic receptor positive allosteric modulators, primary screen, CHO-K1 cells, Fluo-8 calcium fluorescence; actives 0.3% (n = 360,000); CHO-K1 hM5, ACh EC20 PAM; 0% = ACh EC20, 100% = ACh EC100; Muscarinic acetylcholine receptor M5 (Homo sapiens), P08912; activation, % at 3 µM;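 active = activation above the run cutoff, the mean activation of all test compounds plus 3 SD, cut at about 18% in these data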
#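 System – CHO-K1 hM5 cells · Compound – 3 µM, single dose · Incubation – compound preincubation 140 s before EC20 acetylcholine addition · Technique – Fluo-8 calcium fluorescence · Measure – Max/basal fluorescence ratio as % of EC20–EC100 ACh window · Benchmarks – low control EC20 acetylcholine (0%), high control EC100 acetylcholine (100%) · Replication – singlicate, one well per test compound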
# M5 ag – human M5 muscarinic receptor agonists, primary screen, CHO-K1 cells, Fluo-8 calcium fluorescence; AID 624037, 2012; CHO-K1 hM5 cells; 0% DMSO wells, 100% maximal acetylcholine response; Muscarinic acetylcholine receptor M5 (Homo sapiens), P08912; actives 0.19% (n = 360,000); activation, % at 3 µM;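 active = activation above the run's mean over test compounds plus 3 SD, cut at about 23% in these data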;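 also: signal is peak over basal fluorescence ratio across the kinetic read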
# M4 PAM – human M4 muscarinic receptor positive allosteric modulators, primary screen, CHO-K1 cells, Fluo-8 calcium fluorescence. CHO-K1 hM4/Gqi5, ACh EC20; 0% = ACh EC20, 100% = maximal ACh. activation, % at 3 µM. actives 0.4% (n = 360,000);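 active = activation above its plate's cutoff, the mean activation of sample wells plus 3 SD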
# Target sequence (P08173 whole entry, looked up): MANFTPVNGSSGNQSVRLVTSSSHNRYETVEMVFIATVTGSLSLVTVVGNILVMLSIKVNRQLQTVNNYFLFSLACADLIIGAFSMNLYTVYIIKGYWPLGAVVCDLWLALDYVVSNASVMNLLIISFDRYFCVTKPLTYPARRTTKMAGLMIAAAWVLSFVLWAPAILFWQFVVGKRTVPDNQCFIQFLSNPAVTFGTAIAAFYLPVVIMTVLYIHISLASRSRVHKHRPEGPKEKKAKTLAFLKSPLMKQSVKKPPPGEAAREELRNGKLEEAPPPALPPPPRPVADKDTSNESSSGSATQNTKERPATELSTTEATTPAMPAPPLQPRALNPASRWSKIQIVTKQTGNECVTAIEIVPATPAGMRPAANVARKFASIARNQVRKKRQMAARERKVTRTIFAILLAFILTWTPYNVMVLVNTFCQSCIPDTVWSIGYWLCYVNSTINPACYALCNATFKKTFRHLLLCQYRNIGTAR
# CHRM5 antagonist – human M5 muscarinic receptor antagonists, primary screen, CHO cells, Fluo-8 calcium fluorescence; CHO-hM5 cells, ACh EC80; inhibition, % at 3 µM; actives 0.59% (n = 360,000);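 active = inhibition above a per-plate cutoff, the mean of that plate's test compounds plus 3 SD, cut at about 27% in these data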;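 also: 0% = acetylcholine EC80 with DMSO and 100% = DMSO without agonist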
# CHRM4 antagonist – human M4 muscarinic receptor antagonists, primary screen, CHO cells, Fluo-8 calcium fluorescence; inhibition, % at 3 µM; AID 624125, 2012; actives 0.73% (n = 360,000); CHO-hM4 cells, ACh EC80; Muscarinic acetylcholine receptor M4 (Homo sapiens), P08173;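 active = inhibition above its plate's cutoff, the mean inhibition of sample wells plus 3 SD, cut at about 27% in these data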;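 also: 0% = acetylcholine EC80 with DMSO and 100% = DMSO without agonist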
# CHRM4 agonist – human M4 muscarinic receptor agonists, primary screen, CHO-K1 cells, Fluo-8 calcium fluorescence. Muscarinic acetylcholine receptor M4 (Homo sapiens), P08173. CHO-K1 hM4/Gqi5; vehicle 0%, full acetylcholine response 100%. activation, % at 3 µM. actives 0.14% (n = 360,000). AID 624127, 2012;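 active = activation above the run mean over all test wells plus 3 SD, cut at about 32% in these data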;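 also: peak over basal fluorescence ratio per well then scaled between controls; 0% = DMSO wells and 100% = acetylcholine at EC100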
# * = called active by the depositor.
SMILES,CHRM5 PAM,M5 ag,M4 PAM,CHRM5 antagonist,CHRM4 antagonist,CHRM4 agonist
CCOC(=O)CC1(C)Oc2cc(Cl)ccc2N1S(=O)(=O)c1ccc(C)cc1 (stereo unspecified),-19.3,-4.8,-15.6,30.9*,23.7,-1.0
CCOCCCNC(=O)C(NC(=O)CNC(C)=O)c1ccc(C)cc1 (stereo unspecified),5.1,2.1,3.1,-3.3,6.9,0.4
CCOC(=O)c1ccc(N2C(=O)CC(Nc3ccc(O)cc3)C2=O)cc1 (stereo unspecified),-1.0,3.3,-3.5,-1.8,-9.9,0.3
O=C(Nc1ccc(S(=O)(=O)N2CCOCC2)cc1)c1cc(-c2cc(Cl)ccc2O)n[nH]1,-19.8,2.8,-37.2,29.0*,24.0,19.7
CCCC(O)(CCN1CCOCC1)c1ccc(Br)cc1 (stereo unspecified),-18.5,-6.9,-26.8,19.0,43.8*,-0.3
c1ccc2c(c1)CC(N1CCCCC1)c1ccccc1S2 (stereo unspecified),-31.5,-20.4,-24.2,2.5,-17.6,-0.7
Clc1ccc(C(CCN2CCCC2)Cc2ccccc2)cc1 (stereo unspecified),-18.5,-7.5,-19.3,25.9,31.8*,4.1
O=C(c1ccc(Cl)s1)N1CCN(C23CC4CC(CC(C4)C2)C3)CC1,3.0,-8.7,-12.2,-22.6,5.4,0.3
COc1cc2c(cc1OC)CN(C(=O)CNS(=O)(=O)c1ccc(C)c(C)c1)CC2,23.2*,1.5,29.8*,21.3,19.4,16.0
CCOC(=O)c1cc(S(=O)(=O)N2CCN(c3ccccc3OC)CC2)cn1C,-10.2,2.7,-8.3,10.2,5.6,7.2
C=C(C)CSc1nc2sc3c(c2c(=O)n1-c1ccc(C)cc1)CCN(C)C3,-3.1,-5.8,-1.1,8.7,-15.7,0.0
CCOC(=O)N1CCN(c2nc3ccc(C(=O)c4ccccc4)cc3n3cnnc23)CC1,16.5,6.6,31.4*,-1.8,1.4,1.4
COc1ccc(-n2c(=O)[nH]c3cc(C(=O)NCCc4ccc(Cl)cc4)ccc3c2=O)cc1OC,2.0,5.0,2.2,-1.2,5.2,1.1
N#CCOC(=O)C1CCN(S(=O)(=O)c2ccc3c(c2)OCCO3)CC1,3.2,-4.9,2.1,5.0,-2.4,1.5
COC(=O)c1ccc(S(=O)(=O)N2CCCN(Cc3ccccc3)CC2)n1C,0.1,-5.8,-6.1,3.5,-8.1,1.8
CC(C)(C)c1ccc(C(=O)NC(=S)NNC(=O)c2cccs2)cc1,-21.6,46.0*,-19.0,21.0,13.7,108.9*
CC(NC(=O)Nc1ccc(Cl)c(Cl)c1)C(c1ccccc1)N1CCOCC1 (stereo unspecified),-16.1,18.3,-7.5,30.5*,5.8,72.6*
COc1ccc(NS(=O)(=O)c2cccc(C(=O)NCC(c3ccccc3OC)N3CCCC3)c2)cc1 (stereo unspecified),-34.2,-10.2,-10.2,20.9,18.5,1.5
COc1cc(N)c(Cl)cc1C(=O)OCC(=O)N(C)C1CCCCC1,8.1,1.9,3.2,-9.7,-3.4,1.1
COc1cc2c(cc1Cl)/C(=C\CCN(C)C)c1ccccc1S2,-17.8,-4.0,-34.6,25.0,33.1*,8.5
CC(C)(C)c1cc(CP(=O)(c2ccccc2)c2ccccc2)cc(C(C)(C)C)c1O,0.8,4.1,-6.2,-11.1,-16.4,-1.9
COc1cc(/C=C/C(=O)c2ccc([N+](=O)[O-])o2)ccc1O,-1.1,0.2,6.6,8.6,1.2,0.4
CC(C)c1cc(C(=O)N2CCCC(N3CCN(c4ccc(F)cc4)CC3)C2)n(C)n1 (stereo unspecified),0.7,4.2,-3.6,11.1,-8.9,5.7
Cc1cc(F)ccc1S(=O)(=O)N(CC(=O)N1CCOCC1)CC(=O)N1CCOCC1,2.0,-0.9,25.5*,5.9,-10.1,0.5
O=C1CCCCN1CCCC(=O)N1CCCC(Nc2ccccc2)C1 (stereo unspecified),27.3*,8.4,4.6,2.9,3.0,0.5
SMILES,CHRM5 PAM,M5 ag,M4 PAM,CHRM5 antagonist,CHRM4 antagonist,CHRM4 agonist
O=C(c1ccccc1F)N1CCC2CC1c1cc(N3CCCCC3)ccc12 (stereo unspecified),-1.6,0.6,-8.4,-9.7,1.9,4.1
CCCS(=O)(=O)NC(=O)C1(C)CCN(C(=O)c2c(-c3ccccc3)noc2C)C1 (stereo unspecified),4.9,-1.2,8.5,7.3,0.8,0.1
CN(CCc1ccccc1)c1cc2c(c3c1ccn3C)C1CCC2O1 (stereo unspecified),3.9,-0.4,15.5,-4.6,-6.7,0.0
O=C(COC(=O)C1CCCC1)NCc1ccc(Cl)cc1,2.0,-2.6,0.8,2.6,-5.4,0.7
O=C(c1ccc(OC2CCN(Cc3ccccc3C(F)(F)F)CC2)cc1)N1CCCCC1,-7.0,-4.6,-9.8,29.2*,-1.5,2.1
CCN(Cc1ccccc1)C(=O)CSc1ncn[nH]1,1.2,-1.3,-4.1,12.2,0.7,0.6
Cc1ccc(N2CCN(C(=O)C(=O)c3cccc(Br)c3)CC2)cc1,-1.0,-1.2,7.7,5.8,10.7,5.1
Nc1cccc(N2C(=O)c3cccc4c(N)ccc(c34)C2=O)c1,-11.3,20.6,-12.3,8.5,4.5,39.1*
Cc1cc(/C=C2/SC(=S)N(c3cccc(C(F)(F)F)c3)C2=O)c(C)n1-c1cccnc1,-15.0,2.7,-14.5,21.0,39.2*,15.7
COc1ccccc1NC(=O)Cn1nnc(-c2ccccc2NS(=O)(=O)c2ccccc2)n1,-17.3,0.4,-30.3,34.0*,7.4,15.3
Cc1sc2nc(C3CC3)nc(N3CCN(C(=O)c4ccc(Cl)cc4)CC3)c2c1C,-6.7,-4.0,37.2*,10.5,-23.9,-0.4
CCOC(=O)CC1(CCc2ccccc2)Oc2ccccc2N1S(=O)(=O)c1ccc(C)cc1 (stereo unspecified),-4.4,0.8,12.0,-11.9,-8.3,3.1
COCCCNC(=O)c1ccc2nc(Cc3ccc(OC)cc3)oc2c1,-2.2,1.7,-15.1,8.9,36.6*,1.9
COc1ccc(OC)c(/C=N/NC(=O)C(=O)N2CCCC2)c1,2.4,1.6,22.4*,6.3,-16.0,-0.8
CCOc1ccc(C2C(C(=O)OC)=CN(C(C)c3ccccc3)C=C2C(=O)OC)cc1 (stereo unspecified),-5.6,-1.8,-7.0,5.0,7.8,-1.0
CC(C)(C)N(Cc1cc2ccccc2[nH]c1=O)C(=O)C1CCCCC1,-0.1,11.4,1.8,78.7*,2.5,-0.2
